According to ChEMBL document CHEMBL1151197, “Molecular-targeted antitumor agents: the Saururus cernuus dineolignans manassantin B and 4-O-demethylmanassantin B are potent inhibitors of hypoxia-activated HIF-1” (J Nat Prod, 2004):
Activity calls are given as the source filed them. The rule behind the calls is not given here.

Experiments:
Type in all cases: cell-based
[1] = biological target: T1, Hypoxia inducible factors; HIF-1-alpha, HIF-2-alpha (Homo sapiens, UniProt Q16665+Q99814); test: Inhibition of hypoxia-induced HIF1 activation in human T47D cells after 16 hrs by pTK-HRE3-luciferase reporter gene assay
Summary of the method: (§1)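 Reporter: T47D cells electroporated with pTK-HRE3-luc (140 V, 70 ms, 1 pulse), plated 4.5 × 10^4 cells/well, after 24 h pretreated with serial dilutions for 30 min at 37 °C, then hypoxia (1% O2/5% CO2/94% N2) for 16 h at 37 °C. Luciferase read from lysates; triplicate wells, means ± SD. pGL3-Control cells run as counter-screen.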

[2] = biological target: T1, Hypoxia inducible factors; HIF-1-alpha, HIF-2-alpha; test: Inhibition of hypoxia-induced HIF1 activation in human T47D cells at 10 nM after 16 hrs by pTK-HRE3-luciferase reporter gene assay; summary of the method: as §1
[3] = biological target: T1, Hypoxia inducible factors; HIF-1-alpha, HIF-2-alpha; test: Inhibition of 1,10-phenathroline-induced HIF1 activation in human T47D cells after 16 hrs at >=10 nM by pTK-HRE3-luciferase reporter gene assay; parameters: scale not given: the % may be the effect or the level left
Summary of the method: (§2)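 T47D cells electroporated with pTK-HRE3-luc (140 V, 70 ms, 1 pulse), plated 4.5 × 10^4 cells/well, after 24 h given a dilution series for 30 min at 37 °C, then 10 µM 1,10-phenanthroline for 16 h at 37 °C. Luciferase read from cell lysates; quadruplicate wells. Specificity counter-screen used pGL3-Control-transfected cells.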

[4] = biological target: T1, Hypoxia inducible factors; HIF-1-alpha, HIF-2-alpha; test: Inhibition of 1,10-phenathroline-induced HIF1 activation in human T47D cells after 16 hrs at >=30 nM by pTK-HRE3-luciferase reporter gene assay; parameters: scale not given: the % may be the effect or the level left; summary of the method: as §2
T47D [5] = test: Inhibition of hypoxia-induced VEGF production in human T47D cells after 16 hrs by ELISA
Summary of the method: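 T47D cells at 3 × 10^4 cells/well, 30 min compound pretreatment, then 16 h hypoxia (1% O2). Secreted VEGF measured in conditioned medium by sandwich ELISA (OD450, 540 nm correction) against a standard curve. Values normalized to viable cell number from Neutral Red uptake (OD540 minus 630 nm, cell-number standard curve). Quadruplicate; mean ± SEM; ANOVA with Fisher's PLSD.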

[6] = biological target: Hypoxia-inducible factor 1-alpha (Homo sapiens) (UniProt Q16665); test: Inhibition of hypoxia-induced nuclear HIF1 alpha level in human T47D cells at 10 to 100 nM preincubated for 30 mins before addition of hypoxia measured after 4 hrs by Western blotting
Chain of Hypoxia-inducible factor 1-alpha (Homo sapiens) (Q16665 whole entry, looked up): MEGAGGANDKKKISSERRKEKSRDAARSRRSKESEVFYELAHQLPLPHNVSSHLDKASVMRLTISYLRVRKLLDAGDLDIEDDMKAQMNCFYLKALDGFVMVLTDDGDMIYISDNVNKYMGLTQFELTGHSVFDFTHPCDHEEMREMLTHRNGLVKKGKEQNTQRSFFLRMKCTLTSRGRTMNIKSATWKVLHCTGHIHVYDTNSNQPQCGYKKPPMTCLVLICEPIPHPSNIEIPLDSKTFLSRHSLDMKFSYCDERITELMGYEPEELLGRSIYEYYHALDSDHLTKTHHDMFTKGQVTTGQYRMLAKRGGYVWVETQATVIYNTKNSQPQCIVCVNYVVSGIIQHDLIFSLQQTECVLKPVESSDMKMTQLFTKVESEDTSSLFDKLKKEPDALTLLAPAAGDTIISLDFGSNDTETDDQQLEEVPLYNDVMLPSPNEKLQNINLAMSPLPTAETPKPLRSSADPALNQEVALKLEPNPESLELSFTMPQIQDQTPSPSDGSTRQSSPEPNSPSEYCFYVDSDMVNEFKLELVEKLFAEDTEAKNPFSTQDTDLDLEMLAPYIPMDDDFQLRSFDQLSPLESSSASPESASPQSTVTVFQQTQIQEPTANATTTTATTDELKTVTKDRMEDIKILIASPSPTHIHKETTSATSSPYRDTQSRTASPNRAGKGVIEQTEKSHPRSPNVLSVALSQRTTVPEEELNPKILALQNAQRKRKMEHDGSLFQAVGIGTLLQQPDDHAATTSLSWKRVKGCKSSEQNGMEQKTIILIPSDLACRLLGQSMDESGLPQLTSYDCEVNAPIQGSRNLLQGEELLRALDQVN
Summary of the method: (§3)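 Seeded at 1.7 × 10^5 cells/cm2 overnight, T47D cells got 10 or 100 nM for 30 min, then 4 h of hypoxia or 10 µM 1,10-phenanthroline at 37 °C. Nuclear extracts prepared by NP-40 lysis and 500 mM KCl extraction, separated on 7% SDS-PAGE. Blots probed with anti-HIF-1α (1:500), stripped, reprobed for HIF-1β (1:1500); ABC/ECL detection, Ponceau-S loading check.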

[7] = biological target: Hypoxia-inducible factor 1-alpha (Homo sapiens) (UniProt Q16665); test: Inhibition of 1,10-phenathroline-induced nuclear HIF1 alpha level in human T47D cells at 10 to 100 nM preincubated for 30 mins before addition of 1,10-phenathroline measured after 4 hrs by Western blotting; summary of the method: as §3
T47D [8] = test: Inhibition of hypoxia-induced nuclear HIF1 beta level in human T47D cells at 10 to 100 nM preincubated for 30 mins before addition of hypoxia measured after 4 hrs by Western blotting; summary of the method: as §3
T47D [9] = test: Inhibition of 1,10-phenathroline-induced nuclear HIF1 beta level in human T47D cells at 10 to 100 nM preincubated for 30 mins before addition of 1,10-phenathroline measured after 4 hrs by Western blotting; summary of the method: as §3
[10] = biological target: T1, Hypoxia inducible factors; HIF-1-alpha, HIF-2-alpha; test: Inhibition of hypoxia-induced HIF1 activation in human T47D cells at 100 nM after 16 hrs by pTK-HRE3-luciferase reporter gene assay; summary of the method: as §1

IC50 [1] [µM] | Activity [2] | Activity [3] [%] | Activity [4] [%] | Activity [6] | Activity [7] | Activity [10] | Compound | Activity (T47D [5]) | Activity (T47D [8]) | Activity (T47D [9])
0.003 | Active | < 50 | < 50 | Active | inactive | – | COc1ccc([C@@H](O)[C@@H](C)Oc2ccc([C@H]3O[C@H](c4ccc(O[C@H](C)[C@H](O)c5ccc6c(c5)OCO6)c(OC)c4)[C@H](C)[C@H]3C)cc2OC)cc1OC (relative stereo) [MANASSANTIN B] | Active | inactive | inactive
0.03 | – | < 50 | < 50 | – | – | Active | COc1cc([C@@H](O)[C@@H](C)Oc2ccc([C@H]3O[C@H](c4ccc(O[C@H](C)[C@H](O)c5ccc6c(c5)OCO6)c(OC)c4)[C@H](C)[C@H]3C)cc2OC)ccc1O (mixture of isomers) [4-O-DEMETHYLMANASSANTIN B] | Active | – | –
